Measured values as given in ChEMBL document CHEMBL1817655, “Tylosema esculentum extractives and their bioactivity” (Bioorg Med Chem, 2011).

Legend:
Type in all cases: functional
[1] = system: Pseudomonas aeruginosa; assay: Antimicrobial activity against Pseudomonas aeruginosa NCTC 10332 after 24 hrs using thiazoyl blue by agar overlay bioautography method
How it was run: (§1)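 Agar-overlay TLC bioautography. Stock samples (10 mg/mL) were serially diluted to 5.0, 1.0, 0.05 and 0.001 mg/mL, spotted on silica gel TLC plates and dried. Plates were overlaid with Sabouraud dextrose agar seeded with 24-h cultures and run in duplicate. Incubation was 24 h at 37 °C for S. aureus and E. coli, and 25 °C for B. subtilis, P. aeruginosa and C. albicans. Plates were then sprayed with MTT and incubated a further 4 h. MIQ was the lowest loading giving a white inhibition zone.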

[2] = system: Bacillus subtilis; assay: Antimicrobial activity against Bacillus subtilis ATCC 6633 after 24 hrs using thiazoyl blue by agar overlay bioautography method; how it was run: as §1
[3] = system: Staphylococcus aureus; assay: Antimicrobial activity against Staphylococcus aureus ATCC 9144 after 24 hrs using thiazoyl blue by agar overlay bioautography method; how it was run: as §1
[4] = system: Candida albicans; assay: Antimicrobial activity against Candida albicans ATCC 10231 after 24 hrs using thiazoyl blue by agar overlay bioautography method; how it was run: as §1
[5] = system: Escherichia coli; assay: Antimicrobial activity against Escherichia coli ATCC 11229 after 24 hrs using thiazoyl blue by agar overlay bioautography method; how it was run: as §1
[6] = Antioxidant activity assessed as H2O2 scavenging activity at 12.5 to 250 ug/mL after 30 mins by spectrophotometric analysisic analysis
How it was run: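 Hydrogen peroxide (32.7 mM in PBS, pH 7.4; 0.6 mL) was combined with 0.05–1 mL of 1 mg/mL extract or standard (gallic acid, ascorbic acid) and made up to 4 mL with water. A230 was read before and after 30 min. Background correction used buffer without peroxide. Percent scavenged = (A0 − A1)/A0 × 100.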

[7] = system: Radical scavenging activity; assay: Antioxidant activity assessed as DPPH radical scavenging activity after 30 mins by spectrophotometric analysisic analysis
How it was run: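 Methanolic samples (0.005–0.5 mg/mL) were mixed 1:1 by volume with 2% DPPH and incubated in the dark at room temperature. Absorbance at 517 nm was read at 0.5, 1, 3, 6 and 24 h. Percent scavenged = (A_blank − A_sample)/A_blank × 100, with the blank being DPPH without sample. Ascorbic acid served as reference. Run in triplicate.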

CCO[C@@H]1[C@@H](O)[C@H](O)[C@@H](CO)O[C@@H]1O
50 µg: MIC [1] | MIC [2] | MIC [3] | MIC [4] | MIC [5]

O=C1O[C@H]([C@@H](O)CO)C(O)=C1O [ASCORBIC ACID]
> 50%: Activity [6]
41.08 µg/mL: EC50 [7]

CCCCCCCCCCCCCCCCCCCCCC(=O)O [BEHENIC ACID]
50 µg: MIC [1] | MIC [2] | MIC [3] | MIC [4] | MIC [5]

CC[C@H](CC[C@@H](C)[C@H]1CC[C@H]2[C@@H]3CC=C4C[C@@H](O)CC[C@]4(C)[C@H]3CC[C@]12C)C(C)C [BETA-SITOSTEROL]
50 µg: MIC [1] | MIC [2] | MIC [3] | MIC [4] | MIC [5]

O=C(N[C@H](CO)[C@H](O)c1ccc([N+](=O)[O-])cc1)C(Cl)Cl [CHLORAMPHENICOL]
0.001 µg: MIC [1] | MIC [2] | MIC [3] | MIC [4] | MIC [5]

O=C(O)c1cc(O)c(O)c(O)c1 [GALLIC ACID]
50 µg: MIC [1] | MIC [2] | MIC [3] | MIC [4] | MIC [5]
1.85 µg/mL: EC50 [7]
> 50%: Activity [6]

O=C1C=C2C=C[C@@H](O)[C@H](O)[C@H]2O1 [GRIFFONILIDE]
50 µg: MIC [1] | MIC [2] | MIC [3] | MIC [4] | MIC [5]

N#C/C=C1/C=C[C@@H](O)[C@H](O)[C@H]1O[C@@H]1O[C@H](CO)[C@@H](O)[C@H](O)[C@H]1O [GRIFFONIN]
50 µg: MIC [1] | MIC [2] | MIC [3] | MIC [4] | MIC [5]

CCCCCCCC/C=C\CCCCCCCC(=O)O [OLEIC ACID]
50 µg: MIC [1] | MIC [2] | MIC [3] | MIC [4] | MIC [5]

O=C(O)c1ccc(O)c(O)c1 [PROTOCATECHUIC ACID]
50 µg: MIC [1] | MIC [2] | MIC [3] | MIC [4] | MIC [5]

OC[C@H]1O[C@@](CO)(O[C@H]2O[C@H](CO)[C@@H](O)[C@H](O)[C@H]2O)[C@@H](O)[C@@H]1O [SUCROSE]
50 µg: MIC [1] | MIC [2] | MIC [3] | MIC [4] | MIC [5]
